Laboratory results published in ChEMBL document CHEMBL1125379, “Binding of phenylalkylamine derivatives at 5-HT1C and 5-HT2 serotonin receptors: evidence for a lack of selectivity” (J Med Chem, 1992).

Key:
[1] = molecular target: T1, 5-hydroxytryptamine receptor 2C (Rattus norvegicus, UniProt P08909); experiment: Compound was tested for binding affinity towards 5-hydroxytryptamine 1C receptor from frontal cortical regions of male Sprague-Dawley rat homogenates, using [3H]mesulergine as radioligand
T1 sequence (P08909 whole entry): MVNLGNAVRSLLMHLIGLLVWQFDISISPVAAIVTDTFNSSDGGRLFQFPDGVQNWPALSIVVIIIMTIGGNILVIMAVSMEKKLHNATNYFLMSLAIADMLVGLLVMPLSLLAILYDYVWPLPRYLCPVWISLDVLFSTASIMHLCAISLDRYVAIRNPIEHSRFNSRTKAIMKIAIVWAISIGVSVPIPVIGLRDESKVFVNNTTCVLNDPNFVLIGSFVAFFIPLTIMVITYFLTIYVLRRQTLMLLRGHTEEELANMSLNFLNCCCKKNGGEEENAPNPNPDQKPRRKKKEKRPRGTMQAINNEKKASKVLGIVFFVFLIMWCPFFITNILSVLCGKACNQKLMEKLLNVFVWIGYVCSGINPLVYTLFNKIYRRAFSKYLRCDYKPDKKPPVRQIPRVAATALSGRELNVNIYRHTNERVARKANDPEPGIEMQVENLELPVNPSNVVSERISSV
In short: (§1)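 Male Sprague–Dawley rat frontal cortex membranes were washed in Tris/EDTA/MgCl2 pH 7.4 with a 37 °C preincubation and resuspended with ascorbate and pargyline. Each tube held 10 mg wet tissue, 1 nM [3H]mesulergine and 100 nM spiperone to block 5-HT2 sites. Nonspecific binding was set with 1 μM mianserin. Tubes were incubated 15 min at 37 °C, in triplicate, then filtered. Ki = IC50/(1+D*/KD*).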

[2] = molecular target: T2, Serotonin 2 (5-HT2) receptor (Rattus norvegicus, UniProt P30994+P08909+P14842); experiment: Binding affinity towards 5-hydroxytryptamine 2 receptor from frontal cortical regions of male Sprague-Dawley rat homogenates, using [3H]ketanserin as radioligand
In short: (§2)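 Male Sprague–Dawley rat frontal cortex membranes were washed in 50 mM Tris, 0.5 mM EDTA, 10 mM MgCl2, pH 7.4, and resuspended with 0.1% ascorbate and 10^-6 M pargyline. Each tube held 5 mg wet tissue and 0.4 nM [3H]ketanserin. Nonspecific binding was set with 1.0 μM cinanserin. Tubes were incubated 15 min at 37 °C, in triplicate, then filtered on PEI-soaked glass fiber. Ki came from IC50 via Cheng–Prusoff, using the saturation KD.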

[3] = molecular target: T2, Serotonin 2 (5-HT2) receptor; experiment: Compound was tested for binding affinity towards 5-hydroxytryptamine 2 (5-hydroxytryptamine-2) receptor from frontal cortical regions of male Sprague-Dawley rat homogenates, using [3H]-ketanserin as radioligand; in short: as §2
[4] = molecular target: Serotonin 2 (5-HT2) receptor (Rattus norvegicus) (UniProt P30994+P08909+P14842); experiment: 5-HT1C selectivity was defined as the ratio between Ki(5-HT2)/Ki(5-HT1C); assay type: protein assay
Chain of Serotonin 2 (5-HT2) receptor (Rattus norvegicus) (P14842 whole entry, looked up, one chain of several): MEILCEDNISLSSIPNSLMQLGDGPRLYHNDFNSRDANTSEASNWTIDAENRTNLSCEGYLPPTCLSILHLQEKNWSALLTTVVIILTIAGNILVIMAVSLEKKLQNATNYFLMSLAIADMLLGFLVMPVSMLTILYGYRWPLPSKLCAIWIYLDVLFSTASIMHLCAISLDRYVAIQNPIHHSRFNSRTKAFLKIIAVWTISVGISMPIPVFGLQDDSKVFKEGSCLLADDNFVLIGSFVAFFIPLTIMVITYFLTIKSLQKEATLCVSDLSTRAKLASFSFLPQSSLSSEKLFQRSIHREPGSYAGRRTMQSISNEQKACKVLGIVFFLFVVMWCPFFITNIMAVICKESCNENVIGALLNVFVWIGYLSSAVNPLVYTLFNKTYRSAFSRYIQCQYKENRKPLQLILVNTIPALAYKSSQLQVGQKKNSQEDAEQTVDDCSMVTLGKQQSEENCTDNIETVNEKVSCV
Chain of Serotonin 2 (5-HT2) receptor (Rattus norvegicus) (P30994 whole entry, looked up, one chain of several): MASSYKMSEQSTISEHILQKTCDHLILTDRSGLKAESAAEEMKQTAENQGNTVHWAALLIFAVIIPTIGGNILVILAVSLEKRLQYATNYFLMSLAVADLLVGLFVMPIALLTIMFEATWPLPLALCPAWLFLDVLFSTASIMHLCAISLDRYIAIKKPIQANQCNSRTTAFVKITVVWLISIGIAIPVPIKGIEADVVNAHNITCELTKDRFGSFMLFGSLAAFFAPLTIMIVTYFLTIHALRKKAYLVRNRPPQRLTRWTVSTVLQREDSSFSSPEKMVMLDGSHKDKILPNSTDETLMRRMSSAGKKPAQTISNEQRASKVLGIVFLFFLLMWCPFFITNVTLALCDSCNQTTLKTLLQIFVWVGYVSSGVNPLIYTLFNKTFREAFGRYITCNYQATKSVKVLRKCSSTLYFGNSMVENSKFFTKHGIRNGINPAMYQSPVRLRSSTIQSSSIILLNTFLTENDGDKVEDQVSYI
In short: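 Ratio of Ki values from rat frontal cortex competition assays. For 5-HT2: 0.4 nM [3H]ketanserin, with 1 μM cinanserin nonspecific. For 5-HT1C: 1 nM [3H]mesulergine plus 100 nM spiperone, with 1 μM mianserin nonspecific. Both were run 15 min at 37 °C in triplicate. Ki = IC50/(1+D*/KD*).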

[5] = molecular target: T1, 5-hydroxytryptamine receptor 2C; experiment: Binding affinity towards 5-hydroxytryptamine 1C receptor from frontal cortical regions of male Sprague-Dawley rat homogenates, using [3H]mesulergine as radioligand; in short: as §1

SMILES	Ki [1]	Ki [2]	Ki [3]	Selectivity [4]	Ki [5]
CCOc1ccc(CC(C)N)cc1 (stereo unspecified)	> 10 µM	> 10 µM	–	–	–
CCCc1ccc(CC(C)N)cc1 (stereo unspecified)	1.25 µM	–	2.345 µM	2	–
CCCCc1cc(OC)c(CC(C)N)cc1OC (stereo unspecified)	–	–	–	2	0.026 µM
CC(N)Cc1ccc(Br)cc1 (stereo unspecified)	–	–	–	–	1.48 µM
COc1cc(C)ccc1CC(C)N (stereo unspecified)	–	1.435 µM	–	2	0.61 µM
CCCc1cc(OC)c(CC(C)N)cc1OC (stereo unspecified)	–	–	–	5	0.014 µM
COc1cc(Br)ccc1CCN	–	1.03 µM	–	5	0.22 µM
Cc1ccc(CC(C)N)cc1 (stereo unspecified)	> 10 µM	–	> 10 µM	–	–
CCCOC(=O)c1cc(OC)c(CC(C)N)cc1OC (stereo unspecified)	–	–	–	< 1	> 10 µM
CCOc1cc(OC)c(CC(C)N)cc1OC (stereo unspecified)	–	–	–	1	2.3 µM
COc1cc(Br)ccc1CC(C)N (stereo unspecified)	–	0.83 µM	–	8	0.1 µM
COc1ccc(OC)c(CC(C)N)c1 (stereo unspecified)	–	–	–	–	1.22 µM
CCCNC(C)Cc1cc(OC)c(Br)cc1OC (stereo unspecified)	–	2.46 µM	–	< 1	> 10 µM
CNC(C)Cc1ccc(C)cc1OC (stereo unspecified)	–	–	–	–	1.48 µM
COc1cc(I)ccc1CC(C)N (stereo unspecified)	–	0.58 µM	–	5	0.13 µM
CCCc1ccc(CC(C)NC)cc1 (stereo unspecified)	–	2.525 µM	–	1	1.93 µM
COc1ccc(CC(C)N)c(OC)c1 (stereo unspecified)	–	> 10 µM	–	> 2	4.48 µM
COc1cc(CC(C)N)c(OC)cc1I (stereo unspecified)	–	–	–	0.6	0.03 µM
COc1cccc(Br)c1CC(C)N (stereo unspecified)	–	> 10 µM	–	> 6	1.56 µM
CNC(C)Cc1cc(OC)c(Br)cc1OC (stereo unspecified)	–	0.08 µM	–	1	0.098 µM
COc1cc(C)ccc1CCN	–	0.825 µM	–	7	0.11 µM
CC(N)Cc1ccc(OC(=O)c2ccccc2)cc1 (stereo unspecified)	1.21 µM	–	–	–	–
